Experimental data from different studies.
Protocols differ between the studies behind these lines.
Target: MAP kinase-interacting serine/threonine-protein kinase 1 (MKNK1, Homo sapiens, UniProt Q9BUB5)

The remaining binding of `C=CC(=O)N1CCC(C(=O)NCC(=O)N2CCN(c3nc(-c4cnc(N)nc4C(F)F)nc(N4CCOCC4)n3)CC2)CC1` is reported as 83% (binding; competition with immobilised ligand; 1 µM).
`N#Cc1ccccc1CSc1nnc2c(n1)[nH]c1ccccc12` has a remaining binding of 98% (binding; competition with immobilised ligand; 10 µM).
With `O=C(c1ccc(Nc2ncc(Cl)c(-c3cc4ccccc4s3)n2)cc1)N1CCC(N2CCCC2)CC1` the remaining binding was 24% (binding; competition with immobilised ligand; 1 µM).
The remaining binding of `O=C(NCC1CCOCC1)c1n[nH]cc1NC(=O)c1c(F)cccc1F` is reported as 88% (binding; competition with immobilised ligand; 1 µM).
`c1cnn2ncc(-c3ccnc(N4CCC45COC5)n3)c2c1` gave a remaining binding of 53% (binding; 1 µM).
The remaining binding of `O=C(NCCCC1CCCCC1)c1ccc(CNC(=O)c2cnn(-c3ccccc3)c2C(F)(F)F)cc1` is reported as 98% (cell-free assay; competition with immobilised ligand; 0.1 µM).
`CNC(=O)[C@@H]1CC[C@@H](n2c(-c3ccc4cnccc4c3)nc3ccc(C(=O)NCc4cccc(C(N)=O)c4)cc32)C1` gave a remaining binding of 100% (binding; competition with immobilised ligand; 1 µM).
`C[C@@H]1CCN(c2nccc(-c3cnn4ncccc34)n2)C1` has a remaining binding of 74% (binding; 1 µM).
`CO[C@@H](C)c1c(Nc2ccc([C@H](N(C)C(=O)C3CCS(=O)(=O)CC3)C(F)(F)F)cc2)cnc2cc(Cl)nn12` gave a remaining binding of 100% (cell-free assay; competition with immobilised ligand; 1 µM).
The remaining binding of `Cc1cnc(Nc2ccc(C(=O)N3CCC(N4CCCC4)CC3)cc2)nc1-c1cc2ccccc2s1` is reported as 48% (binding; competition with immobilised ligand; 1 µM).
For `COc1cnc(Nc2cccc(S(N)(=O)=O)c2)nc1N1CCN(c2ccccc2)C(=O)C1`, the remaining binding was 98% (binding; competition with immobilised ligand; 1 µM).
The remaining binding of `C[C@@H]1CN(c2ccc3ncc(-c4ccc5[nH]nc(C6CC6)c5c4)n3n2)C[C@H](C)O1` is reported as 94% (binding; competition with immobilised ligand; 0.5 µM).
The remaining binding of `CN(CCCC(F)(F)F)c1nccc(-c2cnn3ncccc23)n1` is reported as 100% (binding; 1 µM).
With `Nc1ncc2c(n1)-c1c([nH]c3ccc(C#CC4CC4)cc13)CCCC2` the remaining binding was 86% (binding; competition with immobilised ligand; 1 µM).
`CC(=O)N1CCC(c2ccc(C(=O)NC(=N)N)cc2C(F)(F)F)CC1` gave a remaining binding of 100% (cell-free assay; competition with immobilised ligand; 1 µM).
`N[C@H]1CCN(c2nccc(-c3cnn4ncccc34)n2)C1` has a remaining binding of 90% (binding; 1 µM).
The remaining binding of `FC(F)(F)Oc1cccc(-c2cnc3ccc(-c4ccncc4)nn23)c1` is reported as 71% (cell-free assay; competition with immobilised ligand; 5 µM).
`Cc1nc(Cc2cccc(C(F)(F)F)c2)sc1-c1ccc(C(N)=O)nc1` has a remaining binding of 100% (cell-free assay; competition with immobilised ligand; 1 µM).
The remaining binding of `O=C(c1ccc(Nc2ncc(Cl)c(-c3ccc(Cl)s3)n2)cc1)N1CCC(N2CCCC2)CC1` is reported as 45% (binding; competition with immobilised ligand; 1 µM).
The remaining binding of `CS(=O)(=O)c1cc(C2(NC(=O)c3cncc4c3cnn4-c3ccc(F)cc3)CC2)ccn1` is reported as 47% (cell-free assay; competition with immobilised ligand; 1 µM).
`CC1CCCN1c1nccc(-c2cnn3ncccc23)n1` (stereo not shown) has a remaining binding of 89% (binding; 1 µM).
`CS(=O)(=O)N1CCCC(NC(=O)[C@H](CCC2CCCCC2)NC(=O)c2ccc(CNC(=O)c3cnc4ccccn34)cc2)C1` (stereo partly shown) has a remaining binding of 100% (cell-free assay; competition with immobilised ligand; 0.1 µM).
The remaining binding of `F[C@@H]1CCN(c2nccc(-c3cnn4ncccc34)n2)C1` is reported as 100% (binding; 1 µM).
The remaining binding of `Cc1cc(C)c(-n2ccn3nc(-c4cccnc4)cc23)cc1NC(=O)c1cc(C#N)cc(S(F)(F)(F)(F)F)c1` is reported as 83.8% (cell-free assay; competition with immobilised ligand; 0.1 µM).
The remaining binding of `C[C@@H](c1ccc(-n2cnc3c(N)ncnc32)cc1)N1CCc2nn(C)c(Cc3ccccc3)c2C1=O` is reported as 58% (binding; competition with immobilised ligand; 0.1 µM).
